The target in assay [1] is T1, Kappa-type opioid receptor (Homo sapiens, UniProt P41145). The assay can be described thus: Displacement of [3H]U-69593 from human kappa opioid receptor expressed in CHO cells. The format is cell-based. Put shortly: (§1)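 Competition radioligand binding at the human receptors, run at the Psychoactive Drug Screening Program. Radioligands were [3H]DAMGO (MOR), [3H]DADLE (DOR) and [3H]U69,593 (KOR). Radioligand Kd determined by homologous competition binding with the receptor-specific radioligand. Ki values reported.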
T1 sequence (P41145 whole entry): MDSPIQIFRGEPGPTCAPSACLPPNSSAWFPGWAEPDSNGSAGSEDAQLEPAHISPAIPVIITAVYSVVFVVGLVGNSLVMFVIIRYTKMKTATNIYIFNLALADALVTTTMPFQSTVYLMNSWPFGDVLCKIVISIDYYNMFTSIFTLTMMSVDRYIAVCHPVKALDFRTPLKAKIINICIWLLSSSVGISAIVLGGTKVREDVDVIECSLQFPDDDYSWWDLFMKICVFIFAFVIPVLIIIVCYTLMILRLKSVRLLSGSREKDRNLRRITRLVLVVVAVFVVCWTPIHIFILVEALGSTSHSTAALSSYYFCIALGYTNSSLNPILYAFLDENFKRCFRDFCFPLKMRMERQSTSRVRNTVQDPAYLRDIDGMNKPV
A general note: Displacement assays read how much labelled ligand stays bound in the presence of the test substance.

Assay [2] addresses T2, Delta-type opioid receptor (Homo sapiens, UniProt P41143). Description: Displacement of [3H]DADLE from human delta opioid receptor expressed in CHO cells. The format is cell-based. Put shortly:
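Competition radioligand binding at the human receptors, run at the Psychoactive Drug Screening Program. Radioligand Kd determined by homologous competition binding with the receptor-specific radioligand. Ki values reported.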

Assay [3] has as its target T3, Mu-type opioid receptor (Homo sapiens, UniProt P35372). Description: Displacement of [3H]DAMGO from human mu opioid receptor expressed in CHO cells. In kind it is cell-based. Put shortly: as §1
For assay [4], the target named is T2, Delta-type opioid receptor. The assay can be described thus: Agonist activity at human delta opioid receptor expressed in CHO cells by [35S]GTPgammaS binding assay relative to DPDPE. In kind it is functional, cell-based. Put shortly: (§2)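 Membranes from CHO cells over-expressing the human receptor. Stimulated [35S]GTPγS binding measured with eight concentrations chosen to define both asymptotes of the concentration-response curve. EC50 and Emax calculated. Emax expressed as a percentage of the Emax of the standard agonist on the same plate: DAMGO (mu), DPDPE (delta), U50,488 (kappa). Mean ± SE of at least three experiments.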
On the technique in general: GTPγS resists hydrolysis and so accumulates on activated G proteins.

In assay [5] the target is T2, Delta-type opioid receptor. Description: Agonist activity at human delta opioid receptor expressed in CHO cells by [35S]GTPgammaS binding assay. The format is functional, cell-based. The procedure, abridged:
as §2

The target in assay [6] is T3, Mu-type opioid receptor. The assay can be described thus: Agonist activity at human mu opioid receptor expressed in CHO cells by [35S]GTPgammaS binding assay relative to DAMGO. The format is functional, cell-based. The procedure, abridged:
as §2

In assay [7] the target is T3, Mu-type opioid receptor. Description: Agonist activity at human mu opioid receptor expressed in CHO cells by [35S]GTPgammaS binding assay. In kind it is functional, cell-based. Put shortly: as §2
In assay [8] the target is T2, Delta-type opioid receptor. Description: Intrinsic agonist activity at human delta opioid receptor expressed in CHO cells by [35S]GTPgammaS binding assay. The format is functional, cell-based.
In assay [9] the target is T1, Kappa-type opioid receptor. Description: Antagonist activity at human kappa opioid receptor expressed in CHO cells by [35S]GTPgammaS binding assay. In kind it is functional, cell-based. The procedure, abridged: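 Inhibition of [35S]GTPγS binding stimulated by the selective agonist in CHO cells over-expressing the human receptor. Agonists were DPDPE (delta) and U69,593 (kappa). Agonist dose-response curves run with and without a single concentration of test compound. Ke = [L]/(DR−1), where DR is the ratio of agonist EC50 with and without test compound. Mean ± SE of at least three experiments.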

For assay [10], the target named is T1, Kappa-type opioid receptor. Description: Agonist activity at human kappa opioid receptor expressed in CHO cells by [35S]GTPgammaS binding assay relative to U50,488. The format is functional, cell-based. The procedure, abridged:
as §2

Assay [11] deals with T1, Kappa-type opioid receptor. Description: Agonist activity at human kappa opioid receptor expressed in CHO cells by [35S]GTPgammaS binding assay. In kind it is functional, cell-based. The procedure, abridged: as §2
For assay [12], the target named is T2, Delta-type opioid receptor. The assay can be described thus: Intrinsic activity at human delta opioid receptor expressed in CHO cells by [35S]GTPgammaS binding assay. In kind it is functional, cell-based.

pEC50, pKi: −log10 of the molar value. A value given as a limit tells only on which side of the number the result lay.

What is called pKi is the negative decadic logarithm of the Ki, by convention in mol/L. The low end stands for a large Ki, the high end for a small Ki. Usually Emax stands for the greatest response seen or fitted, relative to the assay's reference. The pEC50 is the EC50 on a negative log10 scale, so that one unit is a factor of ten. Low readings indicate a high EC50, high ones a low EC50.

T2 sequence (P41143 whole entry): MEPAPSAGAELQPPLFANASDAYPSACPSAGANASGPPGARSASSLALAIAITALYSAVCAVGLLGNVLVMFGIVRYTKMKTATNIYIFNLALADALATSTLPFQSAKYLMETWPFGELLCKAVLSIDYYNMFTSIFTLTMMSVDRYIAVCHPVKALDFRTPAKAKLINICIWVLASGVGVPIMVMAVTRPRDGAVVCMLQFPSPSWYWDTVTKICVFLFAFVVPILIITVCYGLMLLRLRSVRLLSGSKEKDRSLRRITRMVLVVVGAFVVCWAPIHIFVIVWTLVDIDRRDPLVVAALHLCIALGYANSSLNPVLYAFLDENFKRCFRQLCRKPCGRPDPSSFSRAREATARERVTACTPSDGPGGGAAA
T3 sequence (P35372 whole entry): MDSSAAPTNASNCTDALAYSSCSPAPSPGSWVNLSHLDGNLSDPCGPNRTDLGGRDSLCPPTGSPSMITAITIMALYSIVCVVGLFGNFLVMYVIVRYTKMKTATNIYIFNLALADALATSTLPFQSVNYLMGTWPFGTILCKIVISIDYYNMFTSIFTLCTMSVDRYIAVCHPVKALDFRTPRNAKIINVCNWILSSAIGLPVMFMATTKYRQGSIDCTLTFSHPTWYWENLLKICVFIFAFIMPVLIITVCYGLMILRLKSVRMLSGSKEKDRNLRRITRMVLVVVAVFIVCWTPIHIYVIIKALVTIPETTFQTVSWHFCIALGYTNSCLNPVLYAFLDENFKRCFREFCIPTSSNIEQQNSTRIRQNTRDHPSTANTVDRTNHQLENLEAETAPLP

As to `CN[C@H]1C[C@H]2C[C@@](c3cccc(O)c3)(C1)[C@H](C)CN2CCCc1ccccc1`, the negative-log Ki (pKi) is 7.68 in assay [1], 7.44 in [2] and 9.43 on Mu-type opioid receptor [3]. The Emax is 101% in [4] and 105% at Mu-type opioid receptor [6]. In addition, the figures for the pEC50 (in [5]; on Mu-type opioid receptor [7]) were 7.83 and 7.82, respectively.

`C[C@@H]1CN(CCCc2ccccc2)[C@@H]2CCC[C@]1(c1cccc(O)c1)C2`: the pKi was 8.11 in assay [1], 6.79 in [2] and 8.79 on Mu-type opioid receptor [3].

Turning to `C[C@@H]1CN(CCCc2ccccc2)[C@H]2C[C@H](NCC3CC3)C[C@]1(c1cccc(O)c1)C2`, the pKi was 7.86 in assay [1] and 8.12 on Mu-type opioid receptor [3]. At Mu-type opioid receptor [6], this molecule yielded an Emax of 52%. The pEC50 at Mu-type opioid receptor [7] is 6.89.

As for `C[C@H]1CN(CCCc2ccccc2)[C@@H]2C[C@@H](N)C[C@@]1(c1cccc(O)c1)C2`, in assay [8], the Agonist potency was over 5 µM. The molecule also came in with a Ke in assay [9] of 21.7 nM. This molecule also had an Emax at Mu-type opioid receptor [6] of 44%. The pEC50 on Mu-type opioid receptor [7] is 7.69.

As to `C[C@@H]1CN(CCCc2ccccc2)[C@H]2C[C@H](N(C)CC3CC3)C[C@]1(c1cccc(O)c1)C2`, the pKi in assay [1] is 9.04; in assay [2], 8.04; at Mu-type opioid receptor [3], 9.37. Besides, the Emax turned out to be 38% in assay [10], 24% in [4] and 109% at Mu-type opioid receptor [6]. Moreover, the pEC50 is 7.40 in assay [11], 7.99 in assay [5] and 8.57 on Mu-type opioid receptor [7].

For the molecule `C[C@@H]1CN(CCCc2ccccc2)[C@H]2C[C@H](N(C)C)C[C@]1(c1cccc(O)c1)C2`, the pKi in [1] was 8.00; in [2] it was 7.74; at Mu-type opioid receptor [3], 9.55. Further, the Emax in [4] is 55%; at Mu-type opioid receptor [6], 104%. Besides, the pEC50 was 7.42 in assay [5] and 8.19 on Mu-type opioid receptor [7].

For the molecule `CCN[C@H]1C[C@H]2C[C@@](c3cccc(O)c3)(C1)[C@H](C)CN2CCCc1ccccc1`, in assay [8], the Agonist potency is over 5 µM. Also, the pKi was 8.09 in [1], 6.58 in [2] and 8.47 at Mu-type opioid receptor [3]. Further, at Mu-type opioid receptor [6], the Emax was determined as 14%. Moreover, on Mu-type opioid receptor [7], the pEC50 was 7.48.

On to `C[C@@H]1CN(CCCc2ccccc2)[C@H]2C[C@H](N)C[C@]1(c1cccc(O)c1)C2`, for which the Ke in [9] came out at 10.1 nM. The Emax came out at 101% in assay [4] and 74% at Mu-type opioid receptor [6]. The results for the pEC50 (in [5] (cho); on Mu-type opioid receptor [7] (cho)) were 8.12 and 7.71, respectively.

`CCN(C)[C@H]1C[C@H]2C[C@@](c3cccc(O)c3)(C1)[C@H](C)CN2CCCc1ccccc1` registered an Intrinsic activity in assay [12] of over 5 µM. In addition, the Agonist potency in assay [8] is over 5 µM. Further, at Mu-type opioid receptor [6], the Emax was 94%. In addition, the pEC50 on Mu-type opioid receptor [7] is 7.22.

The molecule `CCCN[C@H]1C[C@H]2C[C@@](c3cccc(O)c3)(C1)[C@H](C)CN2CCCc1ccccc1` registered an Agonist potency in assay [8] of over 5 µM. Besides, the results for the pKi (in [1]; in assay [2]; on Mu-type opioid receptor [3]) were 8.85, 7.13 and 8.78, respectively. Besides, the Emax in [10] came to 20.7%; at Mu-type opioid receptor [6], 57%. Also, the pEC50 in assay [11] is 6.53; at Mu-type opioid receptor [7], 7.74.

Values taken from ChEMBL document CHEMBL3085655, “4β-Methyl-5-(3-hydroxyphenyl)morphan opioid agonist and partial agonist derived from a 4β-methyl-5-(3-hydroxyphenyl)morphan pure antagonist” (J Med Chem, 2013).
